# Assay results published in ChEMBL document CHEMBL3120154, “2-[N-Alkyl(R-phenyl)-aminomethyl]-3-phenyl-7-trifluoromethylquinoxalines as anticancer agents inhibitors of folate enzymes” (Eur J Med Chem, 2014).
# Tests used:
# SNB-19 = assay: Cytotoxicity against human SNB19 cells at 10^-4 M after 48 hrs by SRB assay; assay type: functional; conditions: SNB-19, 48 h, read-out: GI
# In short: (§1)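 Second-stage screen in the 60-cell-line human tumor panel at NCI, over a 5-log range (100, 10, 1, 0.1, 0.01 micromolar). Cells were exposed to drug for 48 h and growth was estimated with a sulforhodamine B protein stain. The value is percent growth inhibition at each concentration.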
# HOP-92 = assay: Cytotoxicity against human HOP92 cells at 10^-4 M after 48 hrs by SRB assay; assay type: functional; conditions: HOP-92, 48 h, read-out: GI
# In short: (§2)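 Run by NCI on its 60-line human tumor cell panel, after a three-cell-line prescreen. Cells were exposed to drug for 48 h over a 5-log range: 100, 10, 1, 0.1 and 0.01 micromolar. Growth was estimated by sulforhodamine B (SRB) protein staining. Percent growth inhibition (I%) was recorded at each concentration relative to untreated control cells.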
# SF-539 = assay: Cytotoxicity against human SF539 cells at 10^-4 M after 48 hrs by SRB assay; assay type: functional; conditions: SF-539, 48 h, read-out: GI; in short: as §1
# RXF 393 = assay: Cytotoxicity against human RXF393 cells at 10^-4 M after 48 hrs by SRB assay; assay type: functional; conditions: RXF 393, 48 h, read-out: GI; in short: as §1
# ACHN = assay: Cytotoxicity against human ACHN cells at 10^-4 M after 48 hrs by SRB assay; assay type: functional; conditions: read-out: GI; in short: as §2
# [1] = Cytotoxicity against human OVCAR5 cells at 10^-4 M after 48 hrs by SRB assay; assay type: functional; conditions: OVCAR-5, 48 h, read-out: GI; in short: as §1
# MOLT-4 = assay: Cytotoxicity against human MOLT4 cells at 10^-4 M after 48 hrs by SRB assay; assay type: functional; conditions: MOLT-4, 48 h, read-out: GI
# In short: (§3)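 Run in the NCI 60-cell-line screen after a three-line prescreen. Cells got a 48 h drug exposure; viability/growth was estimated with the sulforhodamine B protein assay. Growth inhibition (I%) was recorded at 100, 10, 1, 0.1 and 0.01 micromolar. Percent growth is relative to untreated control cells, and negative values indicate cell kill.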
# HT-29 = assay: Cytotoxicity against human HT-29 cells at 10^-4 M after 48 hrs by SRB assay; assay type: functional; conditions: HT-29, 48 h, read-out: GI; in short: as §2
# SK-MEL-2 = assay: Cytotoxicity against human SK-MEL-2 cells at 10^-4 M after 48 hrs by SRB assay; assay type: functional; conditions: SK-MEL-2, 48 h, read-out: GI; in short: as §1
# SF-295 = assay: Cytotoxicity against human SF295 cells at 10^-4 M after 48 hrs by SRB assay; assay type: functional; conditions: SF-295, 48 h, read-out: GI; in short: as §1
# HCC 2998 = assay: Cytotoxicity against human HCC2998 cells at 10^-4 M after 48 hrs by SRB assay; assay type: functional; conditions: HCC 2998, 48 h, read-out: GI; in short: as §2
# CAKI-1 = assay: Cytotoxicity against human Caki1 cells at 10^-4 M after 48 hrs by SRB assay; assay type: functional; conditions: CAKI-1, 48 h, read-out: GI; in short: as §2
# [2] = Cytotoxicity against human Hs578T cells at 10^-4 M after 48 hrs by SRB assay; assay type: functional; conditions: Hs-578T, read-out: GI; in short: as §2
# HOP-62 = assay: Cytotoxicity against human HOP62 cells at 10^-4 M after 48 hrs by SRB assay; assay type: functional; conditions: HOP-62, 48 h, read-out: GI; in short: as §2
# SF-268 = assay: Cytotoxicity against human SF268 cells assessed as cell growth at 10^-4 M after 48 hrs by alamar blue assay relative to untreated control; assay type: functional; conditions: SF-268, 48 h, read-out: Activity
# In short: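 Three-cell-line prescreen at NCI. Each line was seeded and pre-incubated, then given a single concentration (10^-4 or 10^-5 M) and incubated for 48 h. The end-point was alamar blue. The value is percent growth of treated cells versus untreated control cells, with negative numbers indicating cell kill.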
# KM12 = assay: Cytotoxicity against human KM12 cells at 10^-4 M after 48 hrs by SRB assay; assay type: functional; conditions: KM12, 48 h, read-out: GI; in short: as §3
# NCI-H460 = assay: Cytotoxicity against human NCI-H460 cells at 10^-4 M after 48 hrs by SRB assay; assay type: functional; conditions: NCI-H460, 48 h, read-out: GI; in short: as §3
# OVCAR-3 = assay: Cytotoxicity against human OVCAR3 cells at 10^-4 M after 48 hrs by SRB assay; assay type: functional; conditions: OVCAR-3, 48 h, read-out: GI; in short: as §3
# T47D = assay: Cytotoxicity against human T47D cells at 10^-4 M after 48 hrs by SRB assay; assay type: functional; conditions: read-out: GI; in short: as §1
# 786-0 [3] = assay: Cytotoxicity against human 786-0 cells at 10^-4 M after 48 hrs by SRB assay; assay type: functional; conditions: 786-0, 48 h, read-out: GI; in short: as §2
# [4] = Cytotoxicity against human OVCAR4 cells at 10^-4 M after 48 hrs by SRB assay; assay type: functional; conditions: OVCAR-4, 48 h, read-out: GI; in short: as §1
# NCI-H522 = assay: Cytotoxicity against human NCI-H522 cells at 10^-4 M after 48 hrs by SRB assay; assay type: functional; conditions: NCI-H522, 48 h, read-out: GI; in short: as §3
# SN12C = assay: Cytotoxicity against human SN12C cells at 10^-4 M after 48 hrs by SRB assay; assay type: functional; conditions: read-out: GI; in short: as §1
# LOX IMVI = assay: Cytotoxicity against human LOXIMVI cells at 10^-4 M after 48 hrs by SRB assay; assay type: functional; conditions: read-out: GI; in short: as §3
# Dihydrofolate reductase = molecular target: T1, Dihydrofolate reductase (Homo sapiens, UniProt P00374); assay: Competitive inhibition of human dihydrofolate reductase by spectrophotometry
# T1 sequence (P00374 whole entry): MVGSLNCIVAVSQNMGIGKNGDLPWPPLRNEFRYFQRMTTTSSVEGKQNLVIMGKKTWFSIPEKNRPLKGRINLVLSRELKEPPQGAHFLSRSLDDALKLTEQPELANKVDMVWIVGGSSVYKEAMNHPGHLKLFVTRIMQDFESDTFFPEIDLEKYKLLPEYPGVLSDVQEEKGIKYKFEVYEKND
# TK-10 [5] = assay: Cytotoxicity against human TK10 cells at 10^-4 M after 48 hrs by SRB assay; assay type: functional; conditions: TK-10, 48 h, read-out: GI; in short: as §1
# NCI-H226 = assay: Cytotoxicity against human NCI-H226 cells at 10^-4 M after 48 hrs by SRB assay; assay type: functional; conditions: NCI-H226, 48 h, read-out: GI; in short: as §3
# HL-60(TB) = assay: Cytotoxicity against human HL-60(TB) cells at 10^-4 M after 48 hrs by SRB assay; assay type: functional; conditions: HL-60, 48 h, read-out: GI
# In short: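 NCI 60-human-tumour-cell-line screen run over a 5-log dose range (100, 10, 1, 0.1 and 0.01 µM). Cells were exposed to drug for 48 h. Growth was estimated by sulforhodamine B protein staining. Values are percent growth inhibition at each concentration, relative to untreated control cells.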
# CCRF-CEM = assay: Cytotoxicity against human CCRF-CEM cells at 10^-4 M after 48 hrs by SRB assay; assay type: functional; conditions: read-out: GI; in short: as §2
# 786-0 [6] = assay: Cytotoxicity against human 786-0 cells at 10^-5 M after 48 hrs by SRB assay; assay type: functional; conditions: 786-0, 48 h, read-out: GI; in short: as §2
# TK-10 [7] = assay: Cytotoxicity against human TK10 cells at 10^-5 M after 48 hrs by SRB assay; assay type: functional; conditions: TK-10, 48 h, read-out: GI
# MCF7 = assay: Cytotoxicity against human MCF7 cells at 10^-5 M after 48 hrs by SRB assay; assay type: functional; conditions: MCF7, 48 h, read-out: GI; in short: as §3
SMILES,inhibition of growth at 100 µM (SNB-19),inhibition of growth at 100 µM (HOP-92),inhibition of growth at 100 µM (SF-539),inhibition of growth at 100 µM (RXF 393),inhibition of growth at 100 µM (ACHN),inhibition of growth at 100 µM [1],inhibition of growth at 100 µM (MOLT-4),inhibition of growth at 100 µM (HT-29),inhibition of growth at 100 µM (SF-295),inhibition of growth at 100 µM [2],growth at 100 µM (SF-268),inhibition of growth at 100 µM (NCI-H460),inhibition of growth at 100 µM (OVCAR-3),inhibition of growth at 100 µM (T47D),inhibition of growth at 100 µM (786-0 [3]),inhibition of growth at 100 µM [4],inhibition of growth at 100 µM (NCI-H522),inhibition of growth at 100 µM (SN12C),inhibition of growth at 100 µM (LOX IMVI),Ki (Dihydrofolate reductase),further results
C#CCN(Cc1nc2cc(C(F)(F)F)ccc2nc1-c1ccccc1)c1ccc(OC(F)(F)F)cc1,< 40%,109%,161%,67%,65%,< 40%,79%,77%,49%,< 40%,21%,78%,88%,70%,46%,< 40%,125%,83%,102%,4 µM,inhibition of growth at 100 µM (SK-MEL-2): < 40%; inhibition of growth at 100 µM (HCC 2998): 104%; inhibition of growth at 100 µM (CAKI-1): 69%; inhibition of growth at 100 µM (HOP-62): 48%; inhibition of growth at 100 µM (KM12): 112%; inhibition of growth at 100 µM (TK-10 [5]): 64%
C#CCN(Cc1nc2cc(C(F)(F)F)ccc2nc1-c1ccccc1)c1ccc(F)cc1,84%,106%,96%,89%,89%,56%,81%,80%,68%,94%,90%,94%,94%,90%,132%,87%,93%,102%,101%,8 µM,inhibition of growth at 100 µM (NCI-H226): 71%; inhibition of growth at 100 µM (HL-60(TB)): 92%; inhibition of growth at 100 µM (CCRF-CEM): 94%; inhibition of growth at 100 µM (CAKI-1): 110%; inhibition of growth at 100 µM (KM12): 124%; inhibition of growth at 100 µM (TK-10 [5]): 123%
C#CCN(Cc1nc2cc(C(F)(F)F)ccc2nc1-c1ccccc1)c1ccc(C)cc1,163%,93%,77%,137%,193%,200%,85%,200%,150%,113%,89%,96%,164%,172%,184%,200%,134%,135%,178%,6 µM,inhibition of growth at 100 µM (NCI-H226): 145%; inhibition of growth at 100 µM (HL-60(TB)): 105%; inhibition of growth at 10 µM (786-0 [6]): 70%; inhibition of growth at 100 µM (SK-MEL-2): 136%; inhibition of growth at 10 µM (TK-10 [7]): 54%; inhibition of growth at 100 µM (CCRF-CEM): < 40%; inhibition of growth at 100 µM (CAKI-1): 147%; inhibition of growth at 100 µM (HOP-62): 199%; inhibition of growth at 100 µM (KM12): 161%; inhibition of growth at 10 µM (MCF7): 70%; inhibition of growth at 100 µM (TK-10 [5]): 181%
C#CCN(Cc1nc2cc(C(F)(F)F)ccc2nc1-c1ccccc1)c1ccc(F)c(F)c1,52%,63%,96%,103%,56%,< 40%,82%,70%,74%,70%,95%,90%,116%,61%,44%,< 40%,85%,75%,77%,8 µM,inhibition of growth at 100 µM (NCI-H226): 51%; inhibition of growth at 100 µM (HL-60(TB)): 79%; inhibition of growth at 100 µM (CCRF-CEM): 98%; inhibition of growth at 100 µM (HCC 2998): 102%; inhibition of growth at 100 µM (HOP-62): < 40%; inhibition of growth at 100 µM (TK-10 [5]): 48%
